# According to BindingDB's records for doi:10.1016/j.bmcl.2019.05.046 (Peking University, 2019):
# Target: Neuronal acetylcholine receptor subunit alpha-7 (Homo sapiens, UniProt P36544)
# Test: Positive allosteric modulation activity at human alpha7 nAChR expressed in Xenopus laevis oocytes assessed as increase in acetylcholine-induced channel current by measuring acetylcholine EC50 at 10 uM at -90 mV holding potential preincubated for 2 mins followed by co-application with acetylcholine for 10 secs by two-electrode voltage clamp method (Rvb = 231.8 +/- 2 uM)
# How it was run: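 ACh concentration-response on α7-expressing Xenopus oocytes, run without compound or after 2 min preincubation with 10 μM compound. Peak currents were normalised to the current evoked by 100 μM ACh alone. Curves were fitted for Emax, ACh EC50 and Hill coefficient, n = 4 per point.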
# Chain of Neuronal acetylcholine receptor subunit alpha-7 (P36544 whole entry): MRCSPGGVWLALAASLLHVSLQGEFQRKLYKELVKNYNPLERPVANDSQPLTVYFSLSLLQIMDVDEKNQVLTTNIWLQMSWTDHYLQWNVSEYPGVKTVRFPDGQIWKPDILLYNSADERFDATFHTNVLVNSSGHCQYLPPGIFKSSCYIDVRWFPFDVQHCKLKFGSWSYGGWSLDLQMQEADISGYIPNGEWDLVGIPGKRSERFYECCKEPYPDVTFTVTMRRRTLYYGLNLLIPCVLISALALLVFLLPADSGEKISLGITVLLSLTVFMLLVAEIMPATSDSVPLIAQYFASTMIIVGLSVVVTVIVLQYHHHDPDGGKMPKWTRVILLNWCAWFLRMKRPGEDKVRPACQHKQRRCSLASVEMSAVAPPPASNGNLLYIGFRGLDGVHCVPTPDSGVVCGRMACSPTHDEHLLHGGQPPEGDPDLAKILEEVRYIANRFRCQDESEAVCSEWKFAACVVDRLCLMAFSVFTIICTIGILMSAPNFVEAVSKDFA
smiles,measurement,value
Cc1cc(-c2cnc(N)c(C(=O)Nc3c(C)cccc3Cl)c2)ccc1F,EC50,258 µM
